Source: ChEMBL document CHEMBL1142211 (Antimicrob Agents Chemother, 2007)
Values after ≈ are worked out from the molar mass of the structure shown. Active and inactive are the calls of the source.

What was measured:
[1] = AUC(0-infinity) in BALB/c mouse at 37.5 to 2400 mg/kg, po; format: ADME, organism-based; design: dose 37.5-2400 mg/kg, route oral; conditions: plasma
Procedure, shortened: (§1)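 Uninfected mice received single ascending oral gavage doses as suspensions in 0.25% (wt/vol) carboxymethylcellulose at 10 ml/kg. Plasma was taken by retro-orbital puncture from 0.08 to 50 h after dosing, with 3 animals per time point. Drug was measured by HPLC-UV or LCMS, and parameters were derived by noncompartmental analysis.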

[2] = tested on: Mycobacterium tuberculosis; test: Bactericidal activity in Mycobacterium tuberculosis H37Rv on day 14; format: functional, organism-based
Procedure, shortened: (§2)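 H37Rv broth cultures were incubated with a range of drug concentrations. Viable CFU were counted by plating on Middlebrook 7H11 agar after 1, 7 and 14 days. Bactericidal effect is calculated against the initial inoculum before drug addition, as the mean of triplicates.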

[3] = Half life in BALB/c mouse at 37.5 to 2400 mg/kg, po; format: ADME, organism-based; design: dose 37.5-2400 mg/kg, route oral; conditions: in vivo
[4] = tested on: Mycobacterium tuberculosis; test: Bactericidal activity in Mycobacterium tuberculosis H37Rv on day 7; format: functional; procedure, shortened: as §2
Mus musculus [5] = test: Drug level in Mycobacterium tuberculosis infected BALB/c mouse model at 225 to 115000 mg/kg, po; format: ADME, organism-based; design: dose 225-115000 mg/kg, route oral; conditions: in vivo
[6] = tested on: Mycobacterium tuberculosis; test: Antimicrobial activity against Mycobacterium tuberculosis H37Rv infected in mouse J774A.1 macrophages; format: functional
Procedure, shortened: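 J774A.1 macrophages were infected with H37Rv (MOI 1:8, macrophage:bacilli) and exposed to drug at 32 to 0.5 mg/liter for 3 days. Intracellular MIC is the minimal concentration giving a static effect after 3 days. Efficacy is the log10 CFU/ml reduction over the assay period.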

[7] = tested on: Mycobacterium tuberculosis; test: Antimicrobial activity against Mycobacterium tuberculosis […] on day 7; format: functional; procedure, shortened: as §2
[8] = tested on: Mycobacterium tuberculosis; test: Bactericidal activity in Mycobacterium tuberculosis H37Rv on day 1; format: functional, organism-based; procedure, shortened: as §2
[9] = tested on: Mycobacterium tuberculosis; test: Antimicrobial activity against Mycobacterium tuberculosis H37Rv in 7H9 broth; format: functional
Procedure, shortened: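 Broth microdilution against H37Rv over 256 to 0.01 mg/liter. MIC is the lowest concentration with no visible turbidity.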

[10] = Cmax in BALB/c mouse at 37.5 to 2400 mg/kg, po; format: ADME, organism-based; design: dose 37.5-2400 mg/kg, route oral; conditions: in vivo; procedure, shortened: as §1
[11] = Ratio of fraction Cmax in Mycobacterium tuberculosis infected BALB/c mouse to MIC in Mycobacterium tuberculosis infected BALB/c mouse model at 225 to 115000 mg/kg, po; format: ADME, organism-based; design: dose 225-115000 mg/kg, route oral; conditions: in vivo
Procedure, shortened: (§3)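 Free Cmax and free AUC were derived from single-dose mouse plasma PK after conversion to unbound concentrations using each agent's binding equation, then divided by the broth MIC. Values for the fractionation regimens were estimated from the dose relationship.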

[12] = Ratio of fraction AUC in Mycobacterium tuberculosis infected BALB/c mouse to MIC in Mycobacterium tuberculosis infected BALB/c mouse model at 225 to 115000 mg/kg, po; format: ADME, organism-based; design: dose 225-115000 mg/kg, route oral; conditions: in vivo; procedure, shortened: as §3
[13] = tested on: Mycobacterium tuberculosis; test: Reduction of Mycobacterium tuberculosis H37Rv in orally dosed BALB/c mouse lung; format: functional
Procedure, shortened: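 BALB/c mice were infected by low-dose aerosol with H37Rv. Oral dosing started 4 weeks later and ran for 4 weeks (3 weeks for one agent), using fractionated regimens with 3 mice per regimen and saline controls. Lungs were homogenized 24 h after the end of treatment and plated on 7H11 agar with 10% ADC at 37°C in 5% CO2 for 3 weeks. The read-out is log10 CFU/lung.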

[14] = Toxicity in Mycobacterium tuberculosis infected BALB/c mouse model at 225 to 115000 mg/kg, po; format: organism-based; design: dose 225-115000 mg/kg, route oral; conditions: in vivo
[15] = Cmax in BALB/c mouse at 5 to 1000 mg/kg, po; format: ADME, organism-based; design: dose 5-1000 mg/kg, route oral; conditions: in vivo; procedure, shortened: as §1
[16] = tested on: Mycobacterium tuberculosis; test: Ratio of fraction Cmax in Mycobacterium tuberculosis infected BALB/c mouse to MIC in Mycobacterium tuberculosis infected BALB/c mouse model at 31 to 50000 mg/kg, po; format: functional; conditions: dose mg/kg 31-50000
Procedure, shortened: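 Unbound peak plasma level was divided by broth MIC. […] It was converted to free drug by a Boltzman fit of equilibrium-dialysis mouse plasma binding. Values for the fractionated regimens given to aerosol-infected mice were estimated from the dose–fCmax/MIC relationship.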

Mus musculus [17] = test: Drug level in Mycobacterium tuberculosis infected BALB/c mouse model at 31 to 50000 mg/kg, po; format: ADME, organism-based; design: dose 31-50000 mg/kg, route oral; conditions: in vivo
[18] = Half life in BALB/c mouse at 5 to 1000 mg/kg, po; format: ADME, organism-based; design: dose 5-1000 mg/kg, route oral; conditions: in vivo; procedure, shortened: as §1
[19] = Fraction unbound ligand in mouse plasma at 0.01 to 50 mg/litre; format: ADME, cell-free
Procedure, shortened: (§4)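 Mouse plasma protein binding was measured by equilibrium dialysis across cellulose acetate membranes (12,000 to 14,000 MW cutoff). Drug was quantified by HPLC-UV or LCMS. Each concentration was run in duplicate and the mean reported.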

[20] = Ratio of fraction AUC in Mycobacterium tuberculosis infected BALB/c mouse to MIC in Mycobacterium tuberculosis infected BALB/c mouse model at 31 to 50000 mg/kg, po; format: functional; conditions: dose mg/kg 31-50000
Procedure, shortened: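 Estimated from oral single-ascending-dose PK in uninfected BALB/c mice (gavage, 0.25% CMC suspension; plasma sampled 0.08–50 h, 3 mice/time point; HPLC-UV/LCMS). Total AUC0-∞ was made unbound using a protein-binding fit from mouse-plasma equilibrium dialysis, then divided by broth MIC over 576 h/24 h (SPX: 432 h/24 h). Values were interpolated from dose relationships for dose-fractionation regimens in aerosol-infected mice.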

[21] = AUC(0-infinity) in BALB/c mouse at 5 to 1000 mg/kg, po; format: ADME, organism-based; design: dose 5-1000 mg/kg, route oral; conditions: plasma; procedure, shortened: as §1
[22] = Cmax in BALB/c mouse at 6 to 400 mg/kg, po; format: ADME, organism-based; design: dose 6-400 mg/kg, route oral; conditions: in vivo; procedure, shortened: as §1
Mus musculus [23] = test: Drug level in Mycobacterium tuberculosis infected BALB/c mouse model at 38 to 19000 mg/kg, po; format: ADME, organism-based; design: dose 38-19000 mg/kg, route oral; conditions: in vivo
Plasma = test: Fraction unbound ligand in mouse plasma at 0.01 to 10 mg/litre; format: ADME, cell-free; procedure, shortened: as §4
[24] = AUC(0-infinity) in BALB/c mouse at 6 to 400 mg/kg, po; format: ADME, organism-based; design: dose 6-400 mg/kg, route oral; conditions: plasma; procedure, shortened: as §1

CC1COc2c(N3CCN(C)CC3)c(F)cc3c(=O)c(C(=O)O)cn1c23 (configuration not stated) [OFLOXACIN]
AUC(0-inf) [1]: 29000 ng·h/mL | Activity [2]: Active | half-life [3]: 4.93 h | Activity [4]: Active | T>MIC (Mus musculus [5]): 0% | MIC [6]: 2 µg/mL (≈ 5.53 µM) | log10CFU/ml [7]: 3 | Activity [8]: Active | MIC [9]: 0.5 µg/mL (≈ 1.38 µM) | Cmax [10]: 1700 ng/mL | Ratio [11]: 1 | RatioAUC/MIC [12]: 2 | Log10 cfu [13]: 1.5 | LD50 [14]: 3000 mg/kg

C[C@@H]1CN(c2c(F)c(N)c3c(=O)c(C(=O)O)cn(C4CC4)c3c2F)C[C@H](C)N1 [SPARFLOXACIN]
Cmax [15]: 750 ng/mL | Activity [2]: Active | Ratio [16]: 4 | T>MIC (Mus musculus [17]): 10% | half-life [18]: 9.8 h | Activity [4]: Active | fraction unbound [19]: 0.26 | MIC [6]: 2 µg/mL (≈ 5.1 µM) | log10CFU/ml [7]: 3 | Activity [8]: Active | MIC [9]: 0.1 µg/mL (≈ 0.255 µM) | RatioAUC/MIC [20]: 3 | AUC(0-inf) [21]: 43000 ng·h/mL | Log10 cfu [13]: 1.4

O=C(O)c1cn(C2CC2)c2cc(N3CCNCC3)c(F)cc2c1=O [CIPROFLOXACIN]
AUC(0-inf) [1]: 29000 ng·h/mL | Activity [2]: Active | log10CFU/ml [4]: 3.2 | MIC [6]: 4 µg/mL (≈ 12.1 µM) | log10CFU/ml [7]: 3 | Activity [8]: Active | MIC [9]: 0.5 µg/mL (≈ 1.51 µM) | Cmax [10]: 1200 ng/mL

COc1c(N2C[C@@H]3CCCN[C@@H]3C2)c(F)cc2c(=O)c(C(=O)O)cn(C3CC3)c12 [MOXIFLOXACIN]
Activity [2]: Active | Cmax [22]: 380 ng/mL | T>MIC (Mus musculus [23]): 0% | Activity [4]: Active | Fu (Plasma): 0.077 | AUC(0-inf) [24]: 25000 ng·h/mL | MIC [6]: 1 µg/mL (≈ 2.49 µM) | log10CFU/ml [7]: 3 | Activity [8]: Active | MIC [9]: 0.5 µg/mL (≈ 1.25 µM) | Log10 cfu [13]: 3.2
